ChEMBL document CHEMBL1649253, “New approach for drug susceptibility testing: monitoring the stress response of mycobacteria” (2009)
Values after ≈ are worked out from the molar mass of the structure shown.

Columns and labels:
[1] = tested on: Mycobacterium tuberculosis; test: Antibacterial activity against Mycobacterium tuberculosis H37Ra by broth microdilution method; assay type: functional
How it was run: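 Broth microdilution in supplemented 7H9 (complete) medium with twofold drug dilutions. Inoculum 10^6 CFU/ml from cultures grown at 37°C to mid- or late-log phase. Incubated 21 days at 37°C, then turbidity inspected by eye against drug-free controls. MIC is the lowest concentration with no visible growth.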

[2] = tested on: Mycobacterium tuberculosis; test: Antibacterial activity against Mycobacterium tuberculosis H37Ra by 7H9 broth dilution method; assay type: functional
[3] = tested on: Mycobacterium tuberculosis; test: Antibacterial activity against Mycobacterium tuberculosis H37Ra by 7H10 agar plate method; assay type: functional
[4] = tested on: Mycobacterium tuberculosis; test: Antibacterial activity against Mycobacterium tuberculosis H37Ra by BACTEC method; assay type: functional
[5] = tested on: Mycobacterium tuberculosis; test: Antibacterial activity against Mycobacterium tuberculosis H37Ra by BACTEC MGIT 960 method; assay type: functional
[6] = tested on: Mycobacterium tuberculosis; test: Antibacterial activity against Mycobacterium tuberculosis H37Ra by 7H11 agar plate method

| Structure (SMILES) | MIC [1] [µg/mL] | MIC [2] [µg/mL] | MIC [3] [µg/mL] | MIC [4] [µg/mL] | MIC [5] [µg/mL] | MIC [6] [µg/mL] |
| --- | --- | --- | --- | --- | --- | --- |
| CC[C@@H](CO)NCCN[C@@H](CC)CO [ETHAMBUTOL] | 5 (≈ 24.5 µM) | 2 (≈ 9.79 µM) | 5 (≈ 24.5 µM) | – | – | – |
| NNC(=O)c1ccncc1 [ISONIAZID] | 0.2 (≈ 1.46 µM) | 0.25 (≈ 1.82 µM) | 0.2 (≈ 1.46 µM) | 0.03 (≈ 0.219 µM) | – | – |
| NC(=O)c1cnccn1 [PYRAZINAMIDE] | 50 (≈ 406 µM) | – | – | – | 20 (≈ 162 µM) | 50 (≈ 406 µM) |
| CO[C@H]1/C=C/O[C@@]2(C)Oc3c(C)c(O)c4c(O)c(c(/C=N/N5CCN(C)CC5)c(O)c4c3C2=O)NC(=O)/C(C)=C\C=C\[C@H](C)[C@H](O)[C@@H](C)[C@@H](O)[C@@H](C)[C@H](OC(C)=O)[C@@H]1C [RIFAMPIN] | 0.2 (≈ 0.243 µM) | 0.125 (≈ 0.152 µM) | 0.2 (≈ 0.243 µM) | 0.25 (≈ 0.304 µM) | – | – |
